Dynein cargo inh – blocks dynein driven cargo transport along microtubules; 3617.4 mouse cells, GR-EGFP nuclear translocation imaging; test concentration mostly 20 µM; stimulated with dexamethasone, 1 µM; hits give low values; z-score, hits read low; 0.47% of 220,000 active;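 active means plate z-score of nuclear minus cytoplasmic receptor signal below a set negative limit, without overly bright fluorescence or cell loss, cut at about -3.5 in these data, passing the limit was not always enough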;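 further: z-score of nuclear minus cytoplasmic ring GR-EGFP intensity difference per well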
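Buffer or medium – tet-free medium with charcoal-stripped serum · Signal – automated 10x imaging of fixed Hoechst-stained cells · Also added – dexamethasone agonist, 1.0 µM final, for 30 min · Incubation – induction 48 h, compound 1 h, agonist 30 min · Read-out – GR-EGFP nuclear translocation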
MEKK2 mut-MEK5 – signal of MEK5 binding to mutant human MEKK2 PB1 domain. bead flow cytometry, Alexa488-MEK5 binding to MEKK2 mutant. percent response, % at 10 µM. 0.35% of 290,000 active; in the data active means percent response above about 24%, passing the limit was not always enough
MEKK3 PB1 HTS – modulators (inhibitors or enhancers) of MEK5 binding to human MEKK3 PB1 domain | bead-based flow cytometry, Alexa488-MEK5 binding to MEKK3; actives lie on both sides; 0 = blocked by unlabeled MEK5, 100 = vehicle | binding response (% of control), % at 10 µM | 1.4% of 290,000 active | AID 1529;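 active means binding response more than 3 SD above or below the average of its plate-row segment, actives on both sides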;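 further: Alexa488 bead fluorescence after subtracting the streptavidin-only scavenger bead signal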
Beta2AR agonist – human beta-2 adrenergic receptor agonism by FAP | P07550 | response, % (concentration not given with the values) | Am2.2-beta2AR cells, FAP receptor internalization, flow cytometry | 0.43% of 340,000 active;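 active means response above a set limit, near 3 SD of response in nonfluorescent compounds, cut at about 42% in these data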
Target sequence (P07550 whole entry, looked up): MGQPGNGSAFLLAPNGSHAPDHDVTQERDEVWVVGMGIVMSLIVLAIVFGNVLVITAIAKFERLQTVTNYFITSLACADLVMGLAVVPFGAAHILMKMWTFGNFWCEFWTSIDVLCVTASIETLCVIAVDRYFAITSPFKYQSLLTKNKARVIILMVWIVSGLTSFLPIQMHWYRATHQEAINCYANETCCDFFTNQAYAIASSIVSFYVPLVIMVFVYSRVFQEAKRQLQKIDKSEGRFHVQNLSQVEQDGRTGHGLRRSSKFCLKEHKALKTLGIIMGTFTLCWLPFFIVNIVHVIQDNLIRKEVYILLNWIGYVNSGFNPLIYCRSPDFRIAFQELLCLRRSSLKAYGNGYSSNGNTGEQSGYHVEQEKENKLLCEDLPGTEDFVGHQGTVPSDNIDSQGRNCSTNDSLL
MEKK2wt PB1 HTS – raises or lowers MEK5 binding to wildtype human MEKK2 PB1 domain; 1.1% of 290,000 active; binding response (% of control), % at 10 µM; Q9Y2U5; bead flow cytometry, Alexa488-MEK5 binding to MEKK2 WT; actives lie on both sides; in the data active means binding response below about 67% or above about 130%
ATG4B inhibitor – ATG4B (human) cysteine protease inhibition; 0.51% of 340,000 active; ATG4B cleavage of LC3-PLA2, NBD-HPC fluorescence, 1 h; Q9Y4P1; inhibition, % at 8.33 µM; in the data active means inhibition above about 40%
MEKK2wt confirm – raises or lowers MEK5 binding to wildtype human MEKK2, retest; shares compounds with MEKK3 PB1 HTS; bead flow cytometry, Alexa488-MEK5 binding to MEKK2 WT; actives lie on both sides; binding response (% of control), % at 10 µM; 2.4% of 5,900 active; AID 1892; in the data active means binding response below about 16% or above about 210%; inactive means in between
MEKK2mut-MEK5 – signal of MEK5 binding to mutant human MEKK2, retest. shares compounds with MEKK3 PB1 HTS. bead flow cytometry, Alexa488-MEK5 binding to MEKK2 mutant. percent response, % at 10 µM. 2% of 5,900 active. AID 1893; in the data active means percent response mostly above about 71%, no sharp cut-off; inactive means mostly below about 38%;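 further: higher means compound restores mutant binding toward wildtype level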
MEKK3-MEK5 inh – MEKK3-MEK5 PB1 inhibition, single concentration confirmation | shares compounds with MEKK3 PB1 HTS | bead flow cytometry, Alexa488-MEK5 binding to MEKK3; hits give low values | binding response (% of control), % at 10 µM | 1.8% of 5,900 active | AID 1894;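 active means binding response below 72% of control, or above a set upper limit, though filed actives all read lower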;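 further: 100% = DMSO only wells and 0% = binding blocked by excess unlabeled MEK5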
* marks the source's active call; other numbers are inactive results; x = no result shown; [ ] = another dose, or the depositor's remark. Shown are actives, neighbours in structure and some others; about 2.9% of the full set was active somewhere.

SMILES	Dynein cargo inh	MEKK2 mut-MEK5	MEKK3 PB1 HTS	Beta2AR agonist	MEKK2wt PB1 HTS	ATG4B inhibitor	MEKK2wt confirm	MEKK2mut-MEK5	MEKK3-MEK5 inh
COc1cc(C)c(C(=O)CSc2nnc(CNC(=O)c3ccco3)n2C)cc1C	x	-3.0	94.0	0.4	93.0	-9.2	x	x	x
CCOc1ccc(C(=O)OCCN(CC)CC)cc1	0.555	14.0	105.0	9.3	110.0	-2.0	x	x	x
CCN(CC)CCCNC(=O)c1cc(-c2ccccc2)c(N2CCCCC2)s1	x	26.0*	105.0	35.5	161.0*	-1.0	162.0	41.0	107.0
COc1ccc(N2CC(C(=O)N[C@@H](C)C(=O)NCCc3ccccc3)CC2=O)cc1 (stereo partly specified)	x	-4.0	99.0	-1.8	100.0	-3.2	x	x	x
CCOC(=O)N/N=C(\C)c1ccc(C)c([N+](=O)[O-])c1	0.858	1.0	132.0*	-16.9	108.0	-4.1	97.0	-1.0	99.0
O=C(NCc1cccs1)c1ccc(Cl)c(S(=O)(=O)N2CCCC2)c1	-0.446	-2.0	74.0*[inhibitor]	3.1	93.0	-10.9	105.0	-1.0	103.0
O=C/C(=C\Nc1ccc(C(=O)N2CCOCC2)cc1)c1nc2ccccc2o1	0.258	2.0	97.0	-15.6	99.0	-14.4	x	x	x
CC(c1ccccc1)N1C(=O)C2C3C=CC(C4CC34)C2C1=O (stereo unspecified)	1.9	-10.0	100.0	-11.1	97.0	0.3	x	x	x
COc1ccc(/C=C/C(=O)c2ccccc2O)cc1	-0.903	4.0	99.0	10.0	96.0	-6.6	x	x	x
C=CCSc1nnc(CNC(=O)c2ccccc2C)n1C(C)C	-0.509	4.0	140.0*	2.7	121.0	0.8	101.0	-3.0	96.0
CN(C)c1ccc(-c2nnc(-c3ccccc3F)o2)cc1	x	26.0*	104.0	-5.7	104.0	-3.7	96.0	-5.0	99.0
O=C(COC(=O)CCCOc1ccccc1)NC1CCS(=O)(=O)C1 (stereo unspecified)	x	x	x	-4.3	x	-7.0	x	x	x
COc1ccccc1CCc1nnc(CCC(=O)NC(C)Cc2cccnc2)o1 (stereo unspecified)	0.751	-16.0	47.0*[inhibitor]	-4.8	55.0	-15.7	101.0	3.0	105.0
CCO/N=C(/c1nonc1N)N1CCN(c2ccc([N+](=O)[O-])cc2)CC1	0.21	5.0	129.0*	0.2	118.0	-13.0	103.0	6.0	108.0
CCOC(=O)c1c(-c2ccc(F)cc2)csc1/N=C/N(C)C	-0.451	2.0	129.0*	-0.9	117.0	-1.9	103.0	6.0	107.0
Cn1c(=O)cc(N2CCOCC2)[nH]c1=O	2.63	-20.0	75.0	-1.0	70.0*[inhibitor]	-3.1	106.0	7.0	105.0
Cc1cnc(C(=O)N2CCN(S(=O)(=O)c3ccc(F)c(F)c3F)CC2)cn1	x	x	x	3.4	x	-4.9	x	x	x
O=C(Cn1cc([N+](=O)[O-])ccc1=O)NC1CCCCC1	x	x	x	-2.3	x	5.4	x	x	x
Cc1ccc(Nc2ncnc3c2nnn3Cc2ccccc2)cc1	0.467	29.0	132.0*	1.6	134.0	-0.1	104.0	1.0	103.0
O=C(NCc1ccco1)c1ccc(S(=O)(=O)N2CCCCC2)cc1	1.34	0.0	130.0*	2.8	114.0	-7.3	106.0	5.0	106.0
COc1ccc(OC)c(-c2cc(C(F)(F)F)c3c(n2)sc2c(O)cc(=O)[nH]c23)c1	0.342	-1.0	69.0*[inhibitor]	1.0	91.0	-1.6	87.0	-9.0	91.0
COc1cccc(N=c2oc3c(C)ncc(CO)c3cc2C(=O)Nc2ccccc2OC)c1	-0.894	x	x	x	x	x	x	x	x
COC(=O)c1ccc(Oc2ccc(C(F)(F)F)cn2)cc1	-0.187	7.0	152.0*	3.7	129.0	7.3	103.0	-2.0	96.0
CC1(c2nnc(-c3ccc(F)cc3)o2)CC(c2ccc(F)cc2)=NO1 (stereo unspecified)	-2.54	4.0	57.0	-7.8	52.0	-4.3	x	x	x
Cc1cc(C)cc(C(=O)NC(CC(N)=O)c2ccc(NCCN3CCCC3)c([N+](=O)[O-])c2)c1 (stereo unspecified)	x	-8.0	100.0	0.4	98.0	7.3	x	x	x
SMILES	Dynein cargo inh	MEKK2 mut-MEK5	MEKK3 PB1 HTS	Beta2AR agonist	MEKK2wt PB1 HTS	ATG4B inhibitor	MEKK2wt confirm	MEKK2mut-MEK5	MEKK3-MEK5 inh
C=C(C)COc1ccc2c(C)c(CCC(=O)N3C[C@H]4C[C@@H](C3)c3cccc(=O)n3C4)c(=O)oc2c1	x	-1.0	98.0	-26.1	103.0	-14.4	x	x	x
CN(C1CCCCC1)S(=O)(=O)c1ccc(S(=O)(=O)N2CCN(C(=O)c3ccccc3F)CC2)cc1	0.325	9.0	144.0*	-1.5	133.0	-3.3	106.0	4.0	106.0
Cc1nsc2c1ccc1ccccc12	1.36	-16.0	102.0	-8.0	89.0	-3.1	x	x	x
Cc1cc(-c2ccccc2)nc(N/N=C/c2ccc(O)cc2)n1	x	x	x	10.6	x	-3.8	x	x	x
Cc1ccc(N(C(=O)CCC(=O)Nc2cc(C)on2)C(C(=O)NC2CCCC2)c2ccccc2)cc1 (stereo unspecified)	-0.0148	-5.0	102.0	1.8	98.0	4.2	x	x	x
Cc1ccc(Nc2nc(NCc3ccco3)c3ccccc3n2)cc1	1.03	77.0*	107.0	28.8	191.0*	0.2	177.0	49.0	102.0
CCN(CC)CCOc1ccc(/C(=C(/Cl)c2ccccc2)c2ccccc2)cc1	-0.797	26.0*	108.0	30.4	179.0*	4.1	189.0	62.0	107.0
CC/C(=C\C(=O)c1ccncc1)Nc1ccc(O)cc1	-0.441	25.0*	107.0	7.4	113.0	-4.7	96.0	-10.0	98.0
O=C(COC(=O)CNC(=O)c1ccc(Cl)cc1Cl)Nc1cccc(S(=O)(=O)N2CCCC2)c1	x	x	x	-2.8	x	-10.6	x	x	x
CC1=CC(C)(C)n2c(O)c(N=N)c3cc(C)cc1c32	-0.0452	1.0	141.0*	-3.4	105.0	-3.4	103.0	3.0	103.0
COc1ccc(CCN(C)C(=O)c2c(C)nn(-c3ccccc3)c2C)cc1OC	x	5.0	104.0	-2.7	110.0	-0.8	x	x	x
O=[N+]([O-])c1ccc(Oc2ccc(S(=O)(=O)Nc3ccccc3)cc2)cc1	0.013	-1.0	98.0	-9.4	99.0	-9.6	x	x	x
C=CCCc1ccc(C#N)c(SCc2c(C(=O)OCC)c3cc(OC(C)=O)c(Br)cc3n2C)n1	-0.956	17.0	103.0	-10.2	81.0	-1.3	x	x	x

Bioassay records: PubChem BioAssay, several laboratories
